Test system: U2OS
Assay: Multiplex assay against U2OS
Type: toxicity, cell-based
Conditions: human
Procedure, shortened: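 Live cells were stained at seeding with Hoechst33342, BioTracker Green Microtubule Cytoskeleton Dye, MitoTracker Red and Annexin V Alexa Fluor 680. Following compound addition, they were imaged on a CQ1 microscope at 37°C and 5% CO2 and gated by CellPathfinder machine learning into Hoechst high-intensity objects or normal cells, with normal cells split into healthy, pyknosed or fragmented nuclei and pyknosed cells into mitotic or apoptotic. Tubulin, mitochondrial-mass and membrane-permeability phenotypes are per cents of healthy-nucleus cells.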

[1] = 12 h, 1 µM, compound concentration 1 uM, replicate 1
[2] = 12 h, 1 µM, compound concentration 1 uM, replicate 2
[3] = 12 h, 10 µM, compound concentration 10 uM, replicate 1
[4] = 12 h, 10 µM, compound concentration 10 uM, replicate 2
[5] = 24 h, 1 µM, compound concentration 1 uM, replicate 1
[6] = 24 h, 1 µM, compound concentration 1 uM, replicate 2
[7] = 24 h, 10 µM, compound concentration 10 uM, replicate 1
[8] = 24 h, 10 µM, compound concentration 10 uM, replicate 2
[9] = 48 h, 1 µM, compound concentration 1 uM, replicate 1
[10] = 48 h, 1 µM, compound concentration 1 uM, replicate 2
[11] = 48 h, 10 µM, compound concentration 10 uM, replicate 1
[12] = 48 h, 10 µM, compound concentration 10 uM, replicate 2

CCCSc1nc(N[C@@H]2C[C@H]2c2ccc(F)c(F)c2)c2nnn([C@@H]3C[C@H](OCCO)[C@@H](O)[C@H]3O)c2n1 [TICAGRELOR]
Population Apoptotic (%) [1]: 23% | Population Fragmented Nuclei (%) [1]: 11% | Population Healthy Nuclei (%) [1]: 74% | Population Hoechst High Intensity Objects (%) [1]: 6% | Population Membrane Permeable-Phenotype (%) [1]: 4% | Population Mitochondria Different-Phenotype (%) [1]: 21% | Population Mitotic Cells (%) [1]: 76% | Population Normal (%) [1]: 93% | Population Pyknosed Nuclei (%) [1]: 14% | Population Tubulin-Different-Phenotype (%) [1]: 10% | Total Cell Count [1]: 116 | Population Apoptotic (%) [2]: 66% | Population Fragmented Nuclei (%) [2]: 1% | Population Healthy Nuclei (%) [2]: 93% | Population Hoechst High Intensity Objects (%) [2]: 5% | Population Membrane Permeable-Phenotype (%) [2]: 5% | Population Mitochondria Different-Phenotype (%) [2]: 18% | Population Mitotic Cells (%) [2]: 33% | Population Normal (%) [2]: 94% | Population Pyknosed Nuclei (%) [2]: 4% | Population Tubulin-Different-Phenotype (%) [2]: 13% | Total Cell Count [2]: 82 | Population Apoptotic (%) [3]: 87% | Population Fragmented Nuclei (%) [3]: 16% | Population Healthy Nuclei (%) [3]: 64% | Population Hoechst High Intensity Objects (%) [3]: 7% | Population Membrane Permeable-Phenotype (%) [3]: 37% | Population Mitochondria Different-Phenotype (%) [3]: 99% | Population Mitotic Cells (%) [3]: 12% | Population Normal (%) [3]: 92% | Population Pyknosed Nuclei (%) [3]: 19% | Population Tubulin-Different-Phenotype (%) [3]: 100% | Total Cell Count [3]: 125 | Population Apoptotic (%) [4]: 75% | Population Fragmented Nuclei (%) [4]: 7% | Population Healthy Nuclei (%) [4]: 79% | Population Hoechst High Intensity Objects (%) [4]: 11% | Population Membrane Permeable-Phenotype (%) [4]: 43% | Population Mitochondria Different-Phenotype (%) [4]: 98% | Population Mitotic Cells (%) [4]: 25% | Population Normal (%) [4]: 88% | Population Pyknosed Nuclei (%) [4]: 12% | Population Tubulin-Different-Phenotype (%) [4]: 96% | Total Cell Count [4]: 67 | Population Apoptotic (%) [5]: 9% | Population Fragmented Nuclei (%) [5]: 7% | Population Healthy Nuclei (%) [5]: 84% | Population Hoechst High Intensity Objects (%) [5]: 7% | Population Membrane Permeable-Phenotype (%) [5]: 3% | Population Mitochondria Different-Phenotype (%) [5]: 10% | Population Mitotic Cells (%) [5]: 90% | Population Normal (%) [5]: 92% | Population Pyknosed Nuclei (%) [5]: 7% | Population Tubulin-Different-Phenotype (%) [5]: 6% | Total Cell Count [5]: 116 | Population Apoptotic (%) [6]: 57% | Population Fragmented Nuclei (%) [6]: 3% | Population Healthy Nuclei (%) [6]: 87% | Population Hoechst High Intensity Objects (%) [6]: 2% | Population Membrane Permeable-Phenotype (%) [6]: 4% | Population Mitochondria Different-Phenotype (%) [6]: 20% | Population Mitotic Cells (%) [6]: 42% | Population Normal (%) [6]: 97% | Population Pyknosed Nuclei (%) [6]: 8% | Population Tubulin-Different-Phenotype (%) [6]: 11% | Total Cell Count [6]: 81 | Population Apoptotic (%) [7]: 94% | Population Fragmented Nuclei (%) [7]: 18% | Population Healthy Nuclei (%) [7]: 58% | Population Hoechst High Intensity Objects (%) [7]: 6% | Population Membrane Permeable-Phenotype (%) [7]: 55% | Population Mitochondria Different-Phenotype (%) [7]: 100% | Population Mitotic Cells (%) [7]: 5% | Population Normal (%) [7]: 93% | Population Pyknosed Nuclei (%) [7]: 22% | Total Cell Count [7]: 155 | Population Apoptotic (%) [8]: 83% | Population Fragmented Nuclei (%) [8]: 7% | Population Healthy Nuclei (%) [8]: 73% | Population Hoechst High Intensity Objects (%) [8]: 8% | Population Membrane Permeable-Phenotype (%) [8]: 65% | Population Mitochondria Different-Phenotype (%) [8]: 97% | Population Mitotic Cells (%) [8]: 16% | Population Normal (%) [8]: 91% | Population Pyknosed Nuclei (%) [8]: 19% | Population Tubulin-Different-Phenotype (%) [8]: 97% | Total Cell Count [8]: 80 | Population Apoptotic (%) [9]: 69% | Population Fragmented Nuclei (%) [9]: 6% | Population Healthy Nuclei (%) [9]: 87% | Population Hoechst High Intensity Objects (%) [9]: 4% | Population Mitochondria Different-Phenotype (%) [9]: 7% | Population Mitotic Cells (%) [9]: 30% | Population Normal (%) [9]: 95% | Population Pyknosed Nuclei (%) [9]: 5% | Population Tubulin-Different-Phenotype (%) [9]: 3% | Total Cell Count [9]: 107 | Population Apoptotic (%) [10]: 25% | Population Fragmented Nuclei (%) [10]: 4% | Population Healthy Nuclei (%) [10]: 88% | Population Hoechst High Intensity Objects (%) [10]: 3% | Population Membrane Permeable-Phenotype (%) [10]: 2% | Population Mitochondria Different-Phenotype (%) [10]: 12% | Population Mitotic Cells (%) [10]: 75% | Population Normal (%) [10]: 96% | Population Pyknosed Nuclei (%) [10]: 6% | Population Tubulin-Different-Phenotype (%) [10]: 9% | Total Cell Count [10]: 74 | Population Apoptotic (%) [11]: 89% | Population Fragmented Nuclei (%) [11]: 25% | Population Healthy Nuclei (%) [11]: 38% | Population Hoechst High Intensity Objects (%) [11]: 8% | Population Membrane Permeable-Phenotype (%) [11]: 60% | Population Mitochondria Different-Phenotype (%) [11]: 94% | Population Mitotic Cells (%) [11]: 10% | Population Normal (%) [11]: 91% | Population Pyknosed Nuclei (%) [11]: 36% | Population Tubulin-Different-Phenotype (%) [11]: 98% | Total Cell Count [11]: 230 | Population Apoptotic (%) [12]: 71% | Population Fragmented Nuclei (%) [12]: 17% | Population Healthy Nuclei (%) [12]: 60% | Population Hoechst High Intensity Objects (%) [12]: 11% | Population Membrane Permeable-Phenotype (%) [12]: 74% | Population Mitochondria Different-Phenotype (%) [12]: 97% | Population Mitotic Cells (%) [12]: 28% | Population Normal (%) [12]: 88% | Population Pyknosed Nuclei (%) [12]: 21% | Population Tubulin-Different-Phenotype (%) [12]: 97% | Total Cell Count [12]: 130

From ChEMBL document CHEMBL4689842, “EUbOPEN Chemogenomics Library wave 1” (2021)
